Assay outcomes as filed in PubChem BioAssay.
mABHD4 FP – ABHD4 inhibitors, primary screen, biochemical, fluorescence polarization, mouse | (Lyso)-N-acylphosphatidylethanolamine lipase (Mus musculus), Q8VD66 | purified mABHD4, FP-Rh probe fluorescence polarization | inhibition, % at 8.92 µM | 370,000 compounds, 0.54% hits;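 active = inhibition exceeding the mean over every tested compound plus 3 SD, cut at about 30% in these data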
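Assay system: Wild-type mouse ABHD4 protein | Medium: HEPES pH 7.0 buffer, 150 mM NaCl, 0.01% Pluronic F-127 | Incubation: Enzyme–compound pre-incubation 45 min, then probe 60 min, both 25 °C | Technique: Fluorescence polarization with parallel and perpendicular emission, 525/598 nm | Evaluation: % inhibition of FP-Rh probe binding versus controls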
HTRA1 inh – HTRA1 serine protease inhibitors, primary screen, biochemical, fluorescence polarization, HTS; recombinant HTRA1, FP-rhodamine activity-based probe; inhibition, % at 5.96 µM; 340,000 compounds, 0.5% hits; in the data active = inhibition above about 36%
TCR-CD3 inh – inhibitors of human TCR-CD3 interaction, primary screen, biochemical, fluorescence, TAMRA-labeled TCR probe. T-cell receptor (TCR). inhibition, % at 9.4 µM. 360,000 compounds, 0.37% hits. AID 651800, 2012;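 note: recombinant mutant TCR 2C K166C tagged with TAMRA read by polarization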
SIAE inh – human SIAE inhibitors, primary screen, biochemical, fluorescence polarization, FP-Rh probe, 1536-well HTS; SIAE FP-Rh probe binding; Sialate O-acetylesterase (Homo sapiens), Q9HAT2; 370,000 compounds, 0.69% hits; inhibition, % at 9.66 µM;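 active = inhibition above a cutoff: mean of compounds within the control limits plus 3 SD of those, cut at about 17% in these data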
Tn6 DDE FP – inhibitors of Tn6 peptide binding to fibrin DD(E), primary screen, biochemical, fluorescence polarization, human fibrin, Tn6 probe; inhibition, % at 8.3 µM; AID 720509, 2013; Fibrinogen beta chain (Homo sapiens), P02675; 370,000 compounds, 0.21% hits; Fibrin DD(E) TRITC-Tn6 fluorescence polarization displacement;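 active = inhibition above a per-campaign cutoff: mean of compounds within control limits plus 3 SD, cut at about 15% in these data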
Target sequence (P02675 whole entry, looked up): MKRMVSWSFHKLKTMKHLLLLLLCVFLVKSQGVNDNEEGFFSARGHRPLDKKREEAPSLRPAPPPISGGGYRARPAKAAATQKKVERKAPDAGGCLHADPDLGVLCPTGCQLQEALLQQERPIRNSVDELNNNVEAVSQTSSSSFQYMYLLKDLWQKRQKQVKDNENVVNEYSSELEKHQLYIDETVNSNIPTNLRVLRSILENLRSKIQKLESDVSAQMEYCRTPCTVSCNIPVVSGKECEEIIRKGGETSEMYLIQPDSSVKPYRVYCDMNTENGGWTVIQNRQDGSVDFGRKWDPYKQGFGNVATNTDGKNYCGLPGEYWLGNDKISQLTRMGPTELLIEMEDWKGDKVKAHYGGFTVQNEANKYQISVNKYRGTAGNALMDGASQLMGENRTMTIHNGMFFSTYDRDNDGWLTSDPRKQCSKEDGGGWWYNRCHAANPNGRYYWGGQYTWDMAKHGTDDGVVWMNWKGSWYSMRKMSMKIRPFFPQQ
Tn7 DDE FP – inhibitors of Tn7 peptide binding to fibrin DD(E), primary screen, biochemical, fluorescence polarization, human fibrin, Tn7 probe; Fibrinogen beta chain (Homo sapiens), P02675; FP displacement of FITC-Tn7 peptide from fibrin DD(E); 0% = median of compound wells per plate; inhibition, % at 8.3 µM; 370,000 compounds, 0.13% hits; AID 720508, 2013;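 active = inhibition above the mean of compounds falling within the control limits plus 3 SD of them, cut at about 14% in these data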
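System: human fibrin DD(E); quantity: Fibrin-DD(E) at 2 µM final; also added: fluorescent Tn7 probe at 0.1 µM; compound dosing: single nominal test concentration of 8.3 µM per compound; schedule: 10 min preincubation, 3 h with tracer, room temperature; detection: fluorescence polarization of the labelled Tn7 tracer; repeats: one replicate per compound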
BSA probe FL – compounds interfering with TAMRA-BSA probe, counter-screen for TCR-CD3 interaction inhibitor project, biochemical, fluorescence, TAMRA-labeled BSA; 1,200 compounds, 10% hits; shares compounds with TCR-CD3 inh; TAMRA-labeled BSA probe fluorescence counterscreen; AID 652035, 2013; inhibition, % at 9.4 µM; in the data active = inhibition above about 23%
TCR-CD3 conf – TCR-CD3 interaction inhibitors, retest, confirmation, biochemical, fluorescence, TAMRA-labeled TCR probe | shares compounds with TCR-CD3 inh | TAMRA-labeled TCR probe fluorescence binding assay | inhibition, % at 9.4 µM | 1,200 compounds, 48% hits | AID 652036, 2013
Tn7 DDE conf – inhibitors of Tn7 peptide binding to fibrin DD(E), confirmation, biochemical, fluorescence polarization, human fibrin, Tn7 probe | shares compounds with Tn7 DDE FP | FP displacement of TRITC-Tn7 peptide from DD(E); 0% set at plate's compound-well median | inhibition, % at 8.3 µM | 460 compounds, 5% hits;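 active = inhibition above the campaign cutoff, the mean of compounds within control limits plus 3 SD, cut at about 14% in these data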;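 note: displacers lower polarization since freed probe rises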
Tn7 DDE ctr – counter-screen for inhibitors of Tn7 peptide binding to fibrin DD(E); shares compounds with Tn7 DDE FP; inhibition, % at 8.3 µM; AID 720633; 460 compounds, 3% hits; TRITC-Tn7 probe displacement, fluorescence polarization;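 active = inhibition above the cutoff, the mean of compounds lying between the control bounds plus 3 SD of those compounds, cut at about 17% in these data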
Tn6 DDE ctr – DD(E)-Tn6 binding inhibition, counter-screen; shares compounds with Tn6 DDE FP; Fibrin DD(E), TRITC-Tn6 fluorescence polarization displacement; 0% = median of compound wells, not DMSO; inhibition, % at 8.3 µM; 680 compounds, 2% hits; AID 720621;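 active = inhibition above the mean of test compounds lying between the control limits plus 3 SD of those, cut at about 14% in these data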
Tn6 DDE conf – inhibitors of Tn6 peptide binding to fibrin DD(E), confirmation, biochemical, fluorescence polarization, human fibrin, Tn6 probe; FP displacement of TRITC-Tn6 peptide from DD(E); 0% = per-plate median of test wells; 680 compounds, 10% hits; inhibition, % at 8.3 µM; shares compounds with Tn6 DDE FP;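 active = inhibition above the mean of compounds lying within the control limits plus 3 SD, cut at about 16% in these data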
ABHD4 confirm – ABHD4 inhibitors, retest, confirmation, biochemical, fluorescence polarization, mouse; shares compounds with mABHD4 FP; purified mABHD4, FP-Rh probe fluorescence polarization; inhibition, % at 8.92 µM; 1,800 compounds, 55% hits;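 active = mean inhibition across replicates above the hit cutoff set in the primary screen, cut at about 30% in these data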
SIAE inh conf – human SIAE inhibitors, retest, confirmation, biochemical, fluorescence polarization, FP-Rh probe, triplicate. SIAE FP-Rh activity-based probe. inhibition, % at 9.66 µM. AID 1117263, 2014. 2,300 compounds, 13% hits. shares compounds with SIAE inh;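 active = mean inhibition of the replicates above the hit cutoff set in the primary screen, cut at about 17% in these data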;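 note: inhibitors lower polarization as more probe stays unbound to SIAE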
Hits are given with their value; – = inactive; · = no result shown. A selection: hits, their analogues and other compounds. The true share with any hit is near 1.8%. Cut-off read from the data, not from the text of the source, unless noted: active = inhibition above about 19%; inactive = the rest.

SMILES	mABHD4 FP	HTRA1 inh	TCR-CD3 inh	SIAE inh	Tn6 DDE FP	Tn7 DDE FP	BSA probe FL	TCR-CD3 conf	ABHD4 confirm	SIAE inh conf	others
COC(=O)C1CN(Cc2ccc(F)cc2)CCS(=O)(=O)N1Cc1ccc(C)cc1 (configuration not stated)	–	·	·	–	–	–	·	·	·	·
Cc1nc(Nc2ccc(Cl)cc2)c2nnn(Cc3ccccc3)c2n1	–	–	–	–	–	–	·	·	·	·
COc1ccc(-c2nc3cc(C)ccn3c2NCc2ccc3c(c2)OCO3)cc1	–	–	–	–	–	–	·	·	·	·
Cc1c(C(=O)NNC(=O)c2ccccc2O)oc2ccccc12	–	–	22.5	20.7	–	–	–	25.4	·	–
CC(=O)NC(c1ccco1)c1cc(F)c2cccnc2c1O (configuration not stated)	–	–	–	–	–	–	·	·	·	·
Cc1ccc(N2C(=O)c3cccc4c(C(=O)O)ccc(c34)C2=O)cc1	–	·	–	–	–	–	·	·	·	·
CC(C)OCCCNC(=S)N1CCC(C(=O)c2ccc(Cl)cc2)CC1	–	–	–	–	–	–	·	·	·	·
O=C1NC(=S)S/C1=C\C=C\c1ccc([N+](=O)[O-])o1	41.6	–	31.7	–	–	–	–	28.7	–	·
Cc1onc(-c2ccccc2Cl)c1C(=O)NCc1ccc2c(c1)cc(C)n2C	29.8	–	34.1	–	21.7	–	–	–	–	·	Tn6 DDE ctr=–;Tn6 DDE conf=–
Cc1[nH]c2ccccc2c1CCN(Cc1cccs1)C(=O)Nc1cccc2c1OCO2	–	·	·	–	–	–	·	·	·	·
O=[N+]([O-])c1cc([N+](=O)[O-])c2nonc2c1Nc1ccc(O)cc1	45.8	–	42.7	20.9	17.9	–	–	–	–	–
Oc1ccc(CN2CCCCC2)c2cccnc12	–	–	–	–	–	–	·	·	·	·
COC(=O)[C@]12C[C@H](CC(=O)NCCCCc3ccccc3)C(=O)N(Cc3ccc(Cl)cc3Cl)C1=C[C@H](C(C)(C)C)O[C@@H]2C	–	·	·	–	–	–	·	·	·	·
COc1ccc(/C(C)=N/NC(=S)NCCc2ccccc2)c(O)c1	–	–	22.3	24.7	–	–	–	–	·	23.5
Nc1c(C(=O)NCC2CCCO2)sc2nc3c(c(-c4ccco4)c12)CC/C3=C\c1ccco1 (configuration not stated)	31.6	39.8	38.9	22.8	–	–	–	24.1	–	–
COc1cc([N+](=O)[O-])cc(/C=N/NC(=O)c2ccc(NC(=O)c3ccc(C)cc3)cc2)c1O	–	–	27.4	18.1	–	–	–	45.2	·	–
Cn1ccc2c(N3CCCCCCC3)cc3c(c21)C1CCC3O1 (configuration not stated)	39.9	·	91.2	49.0	–	–	–	–	–	–
CC(=O)Nc1ccc(N2C(=O)c3cccc4c(O)ccc(c34)C2=O)cc1	–	–	54.4	26.1	–	20.1	74.3	51.8	·	17.3	Tn7 DDE conf=–;Tn7 DDE ctr=–
O=C(COC(=O)c1c2c(nc3ccccc13)/C(=C/c1ccco1)CC2)NC1CCCC1	50.8	59.9	22.7	26.9	–	–	–	–	–	·
C/C(=N\NC(=O)c1cc(O)ccc1O)c1cccc(NC(=O)c2cccc(Cl)c2)c1	53.7	–	43.2	33.1	–	–	–	–	36.2	20.2
O=C(CN(Cc1ccc(F)cc1)C(=O)CCC(=O)Nc1ccccn1)NCc1ccc(F)cc1	–	–	–	–	–	–	·	·	·	·
O=C1c2cccc3c(O)ccc(c23)C(=O)N1c1ccc(Cl)cc1	57.1	–	32.5	36.6	–	40.3	26.2	20.5	30.6	–	Tn7 DDE conf=–;Tn7 DDE ctr=–
O=C(O)C1CCCC2CN3CCc4c([nH]c5ccccc45)C3C(O)C21 (configuration not stated)	–	–	26.7	19.3	–	–	–	–	·	–
COc1ccc(CNc2nc3ccccc3n2C)c(OC)c1	–	–	–	–	–	–	·	·	·	·
O=C(COC(=O)C(Cc1ccccc1)NC(=O)c1cccs1)NCc1ccccc1 (configuration not stated)	–	–	–	–	–	–	·	·	·	·
Cc1cc2c(cc1S(=O)(=O)N1CCN(c3cccc(C)c3C)CC1)OCCN2C	128.9	–	127.4	86.7	130.6	–	–	–	77.6	57.8	Tn6 DDE ctr=–;Tn6 DDE conf=67.1
COC(=O)C1=CC(=O)C=C(OC)[C@@]12Oc1cc(C)cc(OC)c1C2=O	–	·	·	–	–	–	·	·	·	·
